This excerpt belongs to a sample that is enriched for hits.
KDM4C inh = inhibitors of GASC-1 (KDM4C) histone demethylase, primary screen, biochemical, single concentration HTS. GST-KDM4C 2-372, H3K9me3 peptide, LANCE TR-FRET. inhibition, % at 12.5 µM. actives 0.15% (n = 96,000). AID 720574, 2013;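 active means mean replicate inhibition above about 25%, with at least 55% of replicates also reaching it, limit read from the data, passing the limit was not always enough; inconclusive means only one of those two conditions met; inactive means neither condition met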
Target sequence (Q9H3R0 2-372 limits assumed): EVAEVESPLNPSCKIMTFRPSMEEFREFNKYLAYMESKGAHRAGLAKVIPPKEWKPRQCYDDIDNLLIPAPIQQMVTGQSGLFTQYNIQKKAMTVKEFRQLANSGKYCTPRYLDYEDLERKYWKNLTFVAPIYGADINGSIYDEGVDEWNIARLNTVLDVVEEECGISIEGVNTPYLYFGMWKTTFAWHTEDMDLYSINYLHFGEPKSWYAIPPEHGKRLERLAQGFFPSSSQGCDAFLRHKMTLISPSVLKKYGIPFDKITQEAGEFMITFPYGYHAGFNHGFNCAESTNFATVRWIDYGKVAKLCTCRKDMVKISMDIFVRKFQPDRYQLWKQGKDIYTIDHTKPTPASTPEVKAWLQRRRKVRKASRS
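Compound: one test concentration per compound; Material: GST-GASC-1 enzyme fragment 2-372; Amount: GASC-1 enzyme at 10 nM final in reaction; Also added: H3K9me3 peptide substrate, Fe(II), 2-oxoglutarate; Technique: LANCE TR-FRET; Times: 30 min demethylation and 1 h detection at room temperature.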
IDH1 mut inh = inhibitors of IDH1 R132H reductase, primary screen, biochemical, plate reader, single point. actives 0.18% (n = 70,000). Isocitrate dehydrogenase [NADP] cytoplasmic (Homo sapiens), O75874. inhibition, % at 10 µM. diaphorase/resazurin fluorescence, 60 min. AID 624101, 2012; in the data active means inhibition above about 34%; inconclusive means no clear call, values can overlap the other calls; inactive means below about 11%
T cruzi growth-1 = T. cruzi intracellular proliferation inhibitors, primary screen, cell-based, beta-gal Tulahuen parasites, NIH3T3 host, luminescence | inhibition, % at 8.34 µM | T. cruzi beta-gal in NIH3T3, GalScreen luminescence, 90 h | actives 5.9% (n = 77,000);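 active means mean inhibition above about 93%, with at least 55% of replicates each passing it, limit read from the data, passing the limit was not always enough; inconclusive means only one of those two conditions holds; inactive means neither condition holds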
T cruzi growth-2 = T. cruzi intracellular proliferation inhibitors, confirmation, cell-based, NIH3T3 host, beta-gal parasite, luminescence, cherry-pick | shares compounds with T cruzi growth-1 | T. cruzi beta-gal in NIH3T3, GalScreen luminescence, 90 h | inhibition, % at 8.35 µM | actives 72% (n = 5,600) | AID 651739, 2012;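 active means mean replicate inhibition above about 95% and at least 55% of replicates individually reaching it, limit read from the data; inconclusive means only one of the two criteria is met; inactive means neither criterion is met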
T cruzi growth-3 = inhibitors of intracellular T. cruzi replication, confirmation, NIH3T3 host cells, beta-gal parasites, cherry-pick, set 2. shares compounds with T cruzi growth-1. T. cruzi beta-gal in NIH3T3, GalScreen luminescence, 90 h. inhibition, % at 2.09 µM. actives 21% (n = 5,600). AID 651740, 2012;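 active means mean inhibition above about 95%, with at least 55% of replicates also reaching it, limit read from the data; inconclusive means meets just one of the two conditions; inactive means meets neither condition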
NIH3T3 tox = cytotoxicity in mouse NIH/3T3 fibroblasts, confirmation, cytotoxicity control for T. cruzi proliferation inhibitor project, cell-based, cherry-pick, single point; shares compounds with T cruzi growth-1; NIH/3T3 viability, CellTiter-Glo ATP luminescence, 90 h; cytotoxicity (signal decrease), % at 8.35 µM; actives 14% (n = 5,600); AID 651742, 2012;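 active means mean signal decrease across replicates above about 35% based on untreated-well scatter, with enough replicates individually passing, limit read from the data; inconclusive means no rule stated though some were filed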
NIH3T3 tox 2 = NIH/3T3 fibroblast cytotoxicity, confirmation, cytotoxicity control, cell-based, cherry-pick, single point, set 2 | shares compounds with T cruzi growth-1 | NIH/3T3 viability, CellTiter-Glo ATP luminescence, 90 h | inhibition, % at 24.9 µM | actives 56% (n = 5,600) | AID 651744, 2012;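 active means mean loss of cell viability signal at or above a set limit, and enough replicates individually reaching it; inconclusive means meets only the mean limit or only the replicate share; inactive means meets neither condition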
Numbers stand for hits; 0 = inactive; ? = inconclusive; - = no result given; ! = not active in a repeat.

SMILES	KDM4C inh	IDH1 mut inh	T cruzi growth-1	T cruzi growth-2	T cruzi growth-3	NIH3T3 tox	NIH3T3 tox 2
Cc1ccc(Cl)cc1NC(=O)CSc1nc2c(c(C(F)(F)F)c1C#N)CCCC2	-	0	-	-	-	-	-
N#C[C@H]1[C@@H](c2ccc(C3=CCCCC3)cc2)[C@H](CO)N1C(=O)c1cccc(F)c1	0	-	0	-	-	-	-
C[C@H](CO)N1C[C@H](C)[C@H](CN(C)Cc2ccccn2)Oc2ncc(C#CCC3CCCC3)cc2C1=O	0	0	0	-	-	-	-
C[C@@H]1CCCCO[C@@H](CN(C)C(=O)Nc2ccccc2)[C@H](C)CN([C@@H](C)CO)C(=O)c2cc(NC(=O)Nc3ccc4c(c3)OCO4)ccc2O1	0	-	0	-	-	-	-
O=C(C[C@H]1C[C@H]2c3cc(NC(=O)NC4CCCC4)ccc3O[C@H]2[C@@H](CO)O1)NCc1ccc(Cl)cc1	0	0	105.1	0	0	0	0
CCC1=Nc2cc(C(=O)N(C)Cc3ccccc3)ccc2Sc2ccc(C)cc21	-	0	-	-	-	-	-
CCSc1nc2ccccc2n1C(CC(=O)O)C(=O)O (stereo unspecified)	-	0	-	-	-	-	-
C[C@H](CO)N1C[C@H](C)[C@H](CN(C)Cc2ccc(C(=O)O)cc2)OCc2cnnn2CCCC1=O	0	0	-	-	-	-	-
CN1C(=O)c2cc(NS(=O)(=O)c3cccc(F)c3)ccc2OC[C@@H]2O[C@H](CC(=O)NCCN3CCCCC3)CC[C@@H]21	0	-	97.2	0	0	0	0
N#C[C@@H]1[C@@H](c2ccc(-c3ccccc3F)cc2)[C@H](CO)N1C(=O)C1CC1	0	-	0	-	-	-	-
O=C(CCSc1nnc(-c2cccc([N+](=O)[O-])c2)o1)Nc1ccc(Br)cc1	-	0	-	-	-	-	-
C[C@H]1CN([C@@H](C)CO)C(=O)c2cccc(NC(=O)Nc3ccc(C(F)(F)F)cc3)c2O[C@@H]1CN(C)Cc1ccc2c(c1)OCO2	-	-	0	-	-	-	-
C[C@@H]1CN([C@H](C)CO)C(=O)c2cccc(NC(=O)Nc3ccc(C(F)(F)F)cc3)c2O[C@@H]1CN(C)Cc1ccc(-c2ccccc2)cc1	0	0	?	110	0	0	103
CCOC(=O)c1c(NC(=S)Nc2cnccn2)sc(C)c1-c1ccccc1	-	0	-	-	-	-	-
COc1ccccc1-c1ccc2c(c1)O[C@@H](CN(C)S(=O)(=O)c1ccc(F)cc1)[C@H](C)CN([C@@H](C)CO)S2(=O)=O	0	0	108.0	108.9	0	0	?
CCC(=O)N1CC2(C1)[C@H](c1ccccc1)[C@H](CO)N2Cc1cc(F)ccc1F	0	-	-	-	-	-	-
C[C@@H]1CN([C@H](C)CO)S(=O)(=O)c2ccc(C#CC(C)(C)O)cc2O[C@@H]1CN(C)Cc1ccc(-c2ccccc2)cc1	0	-	124.6	0	109.5	45.1	107.3
CCc1nnc(SCC(=O)Nc2cccc([N+](=O)[O-])c2)o1	-	0	-	-	-	-	-
Cc1cccc(C)c1N(CC(=O)Nc1ccc(Br)cc1)S(C)(=O)=O	-	0	-	-	-	-	-
CN1C(=O)c2cc(NC(=O)c3ccc(Cl)cc3)ccc2OC[C@@H]2O[C@@H](CC(=O)NCc3cccc(F)c3)CC[C@@H]21	0	-	103.4	103.5	0	0	60.9
COc1ccccc1-c1ccc([C@@H]2[C@@H](C#N)N(C(=O)C3CC3)[C@@H]2CO)cc1	0	-	104.1	0	0	0	0
C[C@H]1CN([C@@H](C)CO)S(=O)(=O)c2ccc(-c3ccccc3)cc2O[C@@H]1CN(C)S(=O)(=O)c1ccccc1F	0	0	91	99	0	37	38
C[C@@H]1CCCCO[C@H](CN(C)S(=O)(=O)c2cccs2)[C@H](C)CN([C@H](C)CO)C(=O)c2cc(NC(=O)NC3CCCCC3)ccc2O1	0	0	0	-	-	-	-
N#Cc1c(NC(=O)c2cc3nc(-c4ccco4)cc(C(F)(F)F)n3n2)sc2c1CCCCC2	-	0	-	-	-	-	-
COc1ccc(S(=O)(=O)N2CCCCN3[C@@H](CO)[C@H](c4ccc(C#CC5CC5)cc4)[C@@H]3C2)cc1	0	-	109.0	101.6	0	45.3	104.5
SMILES	KDM4C inh	IDH1 mut inh	T cruzi growth-1	T cruzi growth-2	T cruzi growth-3	NIH3T3 tox	NIH3T3 tox 2
Cc1ccccc1NC(=O)CSc1ncnc2c1sc1nc(N3CCOCC3)c3c(c12)CCCC3	-	0	-	-	-	-	-
C[C@H]1CN([C@@H](C)CO)S(=O)(=O)c2ccc(-c3ccncc3)cc2O[C@@H]1CN(C)Cc1ccncc1	0	-	100	96	97	0	65
COc1ccc(NC(=O)N2CCCCN3[C@H](CO)[C@H](c4ccc(-c5ccccc5C)cc4)[C@H]3C2)cc1	0	-	0	-	-	-	-
COc1ccc(NC(=O)N(C)C[C@H]2OCCCC[C@H](C)Oc3ccc(N(C)C)cc3C(=O)N([C@H](C)CO)C[C@@H]2C)cc1	0	-	99.7	0	0	0	0
Cc1cc(I)ccc1NC(=O)Cn1cc([N+](=O)[O-])cn1	-	0	-	-	-	-	-
CCCNC(=O)N[C@@H]1C=C[C@H](CC(=O)NC2CCC2)O[C@@H]1CO	0	0	-	-	-	-	-
O=C(Cn1cc([N+](=O)[O-])cn1)Nc1ccc(F)cc1	-	0	-	-	-	-	-
CC(=O)c1cccc(NC(=O)CSc2nc(-c3ccc(F)cc3)cs2)c1	-	0	-	-	-	-	-
C/C=C/c1ccc2c(c1)O[C@H](CN(C)C(=O)Nc1cccc(F)c1)[C@H](C)CN([C@H](C)CO)S2(=O)=O	0	0	104.6	99.1	0	0	39.3
C[C@H](CO)N1C[C@H](C)[C@H](CN(C)C(=O)Cc2ccncc2)Oc2cc(C3=CCCCC3)ccc2S1(=O)=O	0	?	0	-	-	-	-
COc1ccccc1C#Cc1ccc([C@@H]2[C@@H](CO)N3CCCCN(C(=O)C4CCCC4)C[C@H]23)cc1	-	-	112	103	0	0	106
CCCC#Cc1ccc2c(c1)O[C@H](CN(C)C(=O)c1ccccc1F)[C@H](C)CN([C@H](C)CO)S2(=O)=O	0	0	0	-	-	-	-
CC(C)CC#Cc1ccc2c(c1)O[C@H](CN(C)C(=O)Cc1ccccc1)[C@@H](C)CN([C@H](C)CO)S2(=O)=O	0	0	125	98	?	0	105
CN(C)C(=O)CSc1nc2sc3c(c2c(=O)[nH]1)CCCC3	-	0	-	-	-	-	-
CCCN1[C@H](C(=O)N(C)C)[C@@H](CO)[C@@H]2Cn3c(ccc(/C=C/c4ccccc4)c3=O)[C@@H]21	0	-	0	-	-	-	-

Source: PubChem BioAssay
